Test results reported in PMC5346463 (Anticancer research, 2014).
Converted amounts (≈) assume the structure as drawn.

Tests used:
[1] = Cytotoxicity, sulforhodamine B; format: cell-based; details: human, MDA-MB-231 cells
Summary of the method: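 MDA-MB-231 cells (DMEM high glucose, 10% FBS, antibiotic/antimycotic) plated at 5,000 cells/well and left to adhere overnight at normoxia. Pre-incubated 1 h with titrated test compound, then cultured at normoxia (21% O2, 5% CO2) or hypoxia (1% O2, 5% CO2). SRB stain after 96 h, OD read at 540 nm. IC50 given as mean±SEM, n=3.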

HIF-1α = assay: Western blot of HIF-1α protein expression in MDA-MB-231 cells; format: cell-based; details: hypoxic conditions (1% oxygen)
PHD3 = assay: Quantitative real-time PCR, PHD3 mRNA in MDA-MB-231 cells; format: cell-based; details: 10 μM, 8 h, normalized to Cyclophilin A, n=3
Summary of the method: (§1)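 MDA-MB-231 cells seeded at 3.5×10^5/well in six-well plates overnight. Treated 8 h with 10 μM test compound in medium under hypoxia (1% O2) or normoxia; controls got medium with […] DMSO. Total RNA isolated and reverse-transcribed. SYBR Green qPCR run with 40 ng cDNA/well, normalised to Cyclophilin A, n=3.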

HIF1A = assay: Quantitative real-time PCR, HIF1A mRNA in MDA-MB-231 cells; format: cell-based; details: 10 μM, 8 h, normalized to Cyclophilin A, n=3
Summary of the method: as §1

VEGF = assay: Quantitative real-time PCR, VEGF mRNA in MDA-MB-231 cells; format: cell-based; details: 10 μM, 8 h, normalized to Cyclophilin A, n=3
Summary of the method: as §1

[2] = Aqueous solubility, miniaturized shake-flask with LC-MS/MS; format: physicochemical; details: for Solubility: room temperature
Summary of the method: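 Test compound (1.0 mg) shaken in 1 mL water or pH 7.0 phosphate buffer for 24 h at 450 rpm, room temperature. Suspension spun at 10,000 RPM for 15 min. Supernatant quantified by ESI LC-MS/MS on a PFP column using a 0.1% formic acid/MeOH gradient at 0.4 mL/min.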

| Structure (SMILES) | IC50 at 96 h [1] | HIF-1α protein accumulation under hypoxic stress (western blot) (HIF-1α) | PHD3 mRNA level (qPCR) (PHD3; hypoxia (1% oxygen)) | PHD3 mRNA level (qPCR) (PHD3; normoxia) | HIF1A expression (qPCR) (HIF1A; hypoxia (1% oxygen)) | HIF1A expression level (qPCR) (HIF1A; normoxia) | VEGF expression (qPCR) (VEGF; hypoxia (1% oxygen)) | VEGF expression level (qPCR) (VEGF; normoxia) | Solubility ([2]; Buffer pH 7.0, 24 h shaking) | Solubility ([2]; Water, 24 h shaking) | Aqueous solubility ([2]; buffer pH 7.0) | Aqueous solubility ([2]; water) |
| --- | --- | --- | --- | --- | --- | --- | --- | --- | --- | --- | --- | --- |
| C[C@H]1O[C@@H](O[C@H]2[C@@H](O)C[C@H](O[C@H]3[C@@H](O)C[C@H](O[C@H]4CC[C@@]5(C)[C@H](CC[C@@H]6[C@@H]5C[C@@H](O)[C@]5(C)[C@@H](C7=CC(=O)OC7)CC[C@]65O)C4)O[C@@H]3C)O[C@@H]2C)C[C@H](O)[C@@H]1O [Digoxin] | 250 ± 50 nM |  |  |  |  |  |  |  |  |  |  |  |
| CC(=O)O[C@@]12CO[C@@H]1C[C@H](O)[C@@]1(C)C(=O)[C@H](O)C3=C(C)[C@@H](OC(=O)[C@H](O)[C@@H](NC(=O)OC(C)(C)C)c4ccccc4)C[C@@](O)([C@@H](OC(=O)c4ccccc4)[C@H]21)C3(C)C [Docetaxel] | < 5 nM |  |  |  |  |  |  |  |  |  |  |  |
| OCc1ccc(-c2nn(Cc3ccccc3)c3ccccc23)o1 [YC-1, 3-(5′-hydroxymethyl-2′-furyl)-1-benzyl indazole] |  | not inhibited | insignificant | enhancement of PHD3 mRNA levels | remained repressed | significantly reduced | remained repressed | significantly reduced | 0.94 µg/mL (≈ 3.09 µM) | 1.241 µg/mL (≈ 4.08 µM) | 0.9 µg/mL | 1.2 µg/mL |
